Source: PubChem
TbMetRS inhib – blocks T. brucei methionyl-tRNA synthetase activity. AID 624268. actives 0.4% (n = 360,000). purified T. brucei MetRS, ATP depletion, Kinase-Glo luminescence. inhibition, % at 11.9 µM;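 active means inhibition above a per-plate cutoff of the control wells' mean inhibition plus 3 SD, cut at about 5.5% in these data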;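 further: 0% = DMSO wells median and 100% = median of wells with control inhibitor compound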
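System: purified T. brucei MetRS enzyme / Detection: Kinase-Glo luciferase luminescence reporting remaining unconsumed ATP / Medium: HEPES buffer with MgCl2, KCl, DTT, spermine, BSA, pyrophosphatase / Replication: singlicate, one well per compound / Evaluation: percent inhibition relative to median high and low control wells / Schedule: 2 h aminoacylation at 25 °C after 15 min preincubation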
Rce1 inhib – yeast Ras-converting enzyme inhibition; actives 0.27% (n = 290,000); calls only; Q03530; yeast membranes, quenched prenylated peptide cleavage fluorescence;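 active means fall in fluorescence gain of 50% or more versus controls, with final raw signal at or below 3038400; inconclusive means same 50% fall but final raw signal above 3038400; inactive means fall in fluorescence gain under 50%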;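 further: plate controls were neutral control wells for no effect and wells lacking membranes for full effect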
Target sequence (Q03530 whole entry, looked up): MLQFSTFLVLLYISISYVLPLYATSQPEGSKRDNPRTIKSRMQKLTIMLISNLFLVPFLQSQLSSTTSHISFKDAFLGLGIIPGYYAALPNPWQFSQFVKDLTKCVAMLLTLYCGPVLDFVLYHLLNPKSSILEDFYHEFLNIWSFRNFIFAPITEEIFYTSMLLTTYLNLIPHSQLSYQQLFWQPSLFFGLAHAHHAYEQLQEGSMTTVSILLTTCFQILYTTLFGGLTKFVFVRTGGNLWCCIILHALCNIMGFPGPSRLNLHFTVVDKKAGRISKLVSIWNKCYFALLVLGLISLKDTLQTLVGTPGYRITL
NadD block – blocks S. aureus nicotinate mononucleotide adenylyltransferase; actives 0.78% (n = 360,000); inhibition, % at 20 µM; purified NadD enzyme, colorimetric absorbance read-out; in the data active means inhibition above about 26%
DSG3 Ab inh – blocks pemphigus antibody binding to human desmoglein-3 | AID 588358 | DSG3-coupled beads, scFv-anti-DSG3-GFP binding, flow cytometry; hits give low values | actives 0.48% (n = 310,000) | binding (percent of control), % at 10 µM;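 active means binding more than 3 SD below its plate's average and above zero; inconclusive means below that plate limit but binding exactly zero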;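 further: hits lower antibody fragment binding to DSG3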
HCV core dimer – blocks dimerization of HCV core protein. TR-FRET GST/Flag-core106 dimerization, 1536-well. inhibition, % at 5 µM. AID 1899. actives 0.33% (n = 300,000);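 active means inhibition above the mean of all tested compounds plus 3 SD, set per screening campaign, cut at about 45% in these data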
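Assay system: tagged HCV core106 pair (GST and Flag); medium: KF-containing HEPES buffer, pH 7.45, DTT, CHAPS, BSA; also added: Eu donor and XL665 acceptor anti-tag antibodies; dosing: 5 µM single dose; timing: compound-protein-antibody incubation 4 h at 22.5 °C; signal: TR-FRET 671 and 617 nm emission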
NadD conf – NadD (S. aureus) inhibition, single concentration confirmation. inhibition, % at 20 µM. actives 13% (n = 2,000). purified S. aureus NadD, colorimetric enzyme assay. shares compounds with NadD block; in the data active means inhibition mostly above about 42%, no sharp cut-off; inactive means mostly below about 42%
The depositor's hits bear a star. In the library only some 1.9% were active in any assay of this set; here they are far more common.

What do the screens show for `Cc1onc(-c2ccccc2)c1C(=O)Nc1ccc(S(=O)(=O)Nc2nccs2)cc1`?
TbMetRS inhib: -0.5; Rce1 inhib: inactive; NadD block: -3.5; DSG3 Ab inh: 101.2; HCV core dimer: 4.2

Results for CCn1c2ccccc2c2cc(NC(=O)CSc3nnc(-c4ccc(OC)cc4)n3N)ccc21 ?
TbMetRS inhib: -0.5; Rce1 inhib: inactive; NadD block: 30.1*; DSG3 Ab inh: 84.3; HCV core dimer: 6.3; NadD conf: 32.8

How did COc1cc2c(cc1OC)C1(Nc3c-2c(Cc2ccccc2)nn3-c2ccccc2)C(=O)Nc2ccccc21 (configuration not stated) do in these assays?
TbMetRS inhib: -0.6; Rce1 inhib: inactive; NadD block: 44.7*; DSG3 Ab inh: 91.6; HCV core dimer: 58.2*; NadD conf: 40.9

Results for C/C(CCc1ccc2c(c1)OCO2)=N\N=C(/N)SC1CC(=O)N(c2ccc(Cl)cc2)C1=O (configuration not stated) ?
TbMetRS inhib: 0.1; Rce1 inhib: inactive; NadD block: 16.1; DSG3 Ab inh: 92.9; HCV core dimer: 2.4

Results for COc1ccc(CCN2CC(C(=O)NCCc3ccccc3C(F)(F)F)CCC2=O)cc1 (configuration not stated) ?
TbMetRS inhib: -0.4; Rce1 inhib: inactive; NadD block: -5.9; DSG3 Ab inh: 83.5; HCV core dimer: 1.9

What do the screens show for `Cc1nn(-c2ccc([N+](=O)[O-])cc2)c2c1C(c1cccc(Br)c1)N1C(=N2)C(=O)Nc2ccccc21` (configuration not stated)?
TbMetRS inhib: -0.2; Rce1 inhib: inactive; NadD block: 31.5*; DSG3 Ab inh: 92.3; HCV core dimer: 24.6; NadD conf: 12.7

What do the screens show for `CCOc1ccc(N2CC(C(=O)NC3CCCCCC3)CC2=O)cc1` (configuration not stated)?
TbMetRS inhib: -1.2; Rce1 inhib: inactive; NadD block: -2.4; DSG3 Ab inh: 99.3; HCV core dimer: -8.6

Results for O=C(Nc1ccccc1C(F)(F)F)NC1(C(=O)N2CCOCC2)CCCCC1 ?
TbMetRS inhib: -0.3; NadD block: 31.2*; DSG3 Ab inh: 94.1; NadD conf: 46.1

How did CCCc1sc(N/N=C/c2ccccn2)nc1-c1ccc(Br)cc1 do in these assays?
TbMetRS inhib: -0.7; Rce1 inhib: inactive; NadD block: 0.1; DSG3 Ab inh: 86.8; HCV core dimer: 1.2

Results for NC(=O)c1ccccc1NC(=O)CN1CCCCCC1 ?
TbMetRS inhib: -0.3; Rce1 inhib: inactive; NadD block: -4.7; DSG3 Ab inh: 103.7; HCV core dimer: 8.4

Results for CC(C)C[C@H]1CNC(=S)N1C[C@H]1CCCN1C[C@H](Cc1ccc(O)cc1)N1C[C@H](Cc2ccc(O)cc2)N(CCc2ccccc2)C1=S ?
TbMetRS inhib: -0.9; NadD block: 21.9

What do the screens show for `Nc1c(Cl)cc(-c2csc(N3CCCC3c3nc4cc(Cl)c(N5CCCCC5)cc4n3CCCO)n2)cc1Cl` (configuration not stated)?
TbMetRS inhib: 0.1; Rce1 inhib: inactive; NadD block: 31.6*; DSG3 Ab inh: 89.0; HCV core dimer: 0.8; NadD conf: 15.0

How did Cc1ccc(-c2csc(Cc3nc(-c4ccc5c(c4)CCC(=O)N5)cs3)n2)cc1 do in these assays?
TbMetRS inhib: 0.5; Rce1 inhib: inactive; NadD block: 32.8*; DSG3 Ab inh: 92.1; HCV core dimer: 24.6; NadD conf: 18.7

Results for CCOC(=O)c1ccc(NC(=S)N2CCCC(C(=O)N3CCCC3)C2)cc1 (configuration not stated) ?
TbMetRS inhib: -0.3; Rce1 inhib: inactive; NadD block: -2.3; HCV core dimer: 4.0

Results for O=C1CC(/C=C/c2ccc(Cl)cc2)=Nc2ccccc2N1 ?
TbMetRS inhib: 0.4; Rce1 inhib: inactive; NadD block: 32.6*; DSG3 Ab inh: 93.3; HCV core dimer: 7.4; NadD conf: 7.0

How did O=[N+]([O-])c1cccc(C=NN=C2c3ccccc3-c3ccccc32)c1 do in these assays?
TbMetRS inhib: -0.5; NadD block: -0.3; DSG3 Ab inh: 102.2

How did CC1CCN(c2ccc(S(=O)(=O)N3CCC(C)CC3)cc2N)CC1 do in these assays?
TbMetRS inhib: -0.3; Rce1 inhib: inactive; NadD block: -0.1; DSG3 Ab inh: 107.8; HCV core dimer: 11.4

Results for Cc1cc2c(=O)oc(-c3ccccc3Br)nc2s1 ?
TbMetRS inhib: 0.1; Rce1 inhib: inactive; NadD block: -4.9; DSG3 Ab inh: 133.3

Results for CCN1CCc2c(sc3c2c(NCc2ccco2)nc2nnnn23)C1 ?
TbMetRS inhib: 0.5; Rce1 inhib: inactive; NadD block: 37.7*; DSG3 Ab inh: 105.5; HCV core dimer: 15.4; NadD conf: 8.2

Results for COc1cc(S(=O)(=O)N2CCOCC2)ccc1NC(=O)COC(=O)COc1ccccc1 ?
TbMetRS inhib: 0.7; Rce1 inhib: inactive; NadD block: 16.2; DSG3 Ab inh: 87.0; HCV core dimer: -2.1

Results for O=C(Nc1ccc(Cl)cc1)[C@@H]1[C@@H]2C(=O)N(c3ccc4ccccc4c3)C(=O)[C@@H]2[C@H]2C=CC=NN21 ?
TbMetRS inhib: -0.7; Rce1 inhib: inactive; NadD block: 56.6*; HCV core dimer: 59.6*; NadD conf: 30.6

How did O=C(N/N=C/c1ccc(F)cc1)c1cc(-c2ccccn2)nc2ccccc12 do in these assays?
TbMetRS inhib: 0.0; NadD block: 0.7; DSG3 Ab inh: 100.3

How did O=[N+]([O-])c1cncn1CCN1CCOCC1 do in these assays?
TbMetRS inhib: -0.3; NadD block: -1.9; DSG3 Ab inh: 94.1

How did Cc1ccc(Cn2c(/C=C/c3ccco3)nc3ccccc32)cc1 do in these assays?
TbMetRS inhib: -0.3; Rce1 inhib: inactive; NadD block: 31.7*; DSG3 Ab inh: 145.8; HCV core dimer: 8.8; NadD conf: 41.0

What do the screens show for `Cc1cccc(NC2SC(=O)N(CC(=O)O)C2=O)c1` (configuration not stated)?
TbMetRS inhib: 0.1; Rce1 inhib: inactive; NadD block: 0.0; DSG3 Ab inh: 98.6; HCV core dimer: -2.5

What do the screens show for `CC(C)C[C@@H](CNCC(=O)[C@H](Cc1c[nH]c2ccccc12)NC(=O)c1[nH]cnc1C(=O)N[C@H](CN)CC(C)C)NC(=O)c1nc[nH]c1C(=O)N[C@@H](CC(=O)O)C(=O)O`?
TbMetRS inhib: 6.8*; NadD block: 31.2*; DSG3 Ab inh: 157.8; NadD conf: 45.4

What do the screens show for `O=C(NNC(=O)c1csc(-c2cnccc2C(F)(F)F)n1)c1ccc(C(F)(F)F)cc1`?
TbMetRS inhib: -0.3; NadD block: -3.0; DSG3 Ab inh: 98.9; HCV core dimer: -3.7
